From ChEMBL document CHEMBL3612009, “Synthesis and structure-activity relationship study of a new series of antiparasitic aryloxyl thiosemicarbazones inhibiting Trypanosoma cruzi cruzain” (Eur J Med Chem, 2015)
The source made the active and inactive calls. The calls are words filed in the database; no cut-off is given here.

What was measured:
Trypanosoma cruzi [1] = experiment: Antiparasitic activity against trypomastigotes of Trypanosoma cruzi Y assessed as reduction of parasite count after 24 hrs; type: functional
[2] = Selectivity index, ratio of CC50 for mouse L929 cells to IC50 for amastigote and trypomastigote forms of Trypanosoma cruzi Tulahuen; type: functional
Summary of the method: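 SI = CC50 in uninfected L-929 fibroblasts (alamarBlue, 96 h) divided by IC50 against intracellular amastigote/trypomastigote forms (beta-galactosidase assay, 7 days).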

Trypanosoma cruzi [3] = experiment: Antiparasitic activity against trypomastigotes of Trypanosoma cruzi Y assessed as induction of parasite death at 5 uM after 24 hrs using propidium iodide staining after 24 hrs by flow cytometry analysis; type: functional
Summary of the method: (§1)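 Y strain trypomastigotes (4x10^5) in RPMI-1640 with 10% FBS, exposed to test agent for 24 h at 37 °C, 5% CO2; then stained with propidium iodide and analysed by flow cytometry, at least 10,000 events. Read-out is % PI-positive cells versus untreated parasites; Triton X-100 as positive control. Two independent experiments, each concentration in duplicate.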

Trypanosoma cruzi [4] = experiment: Antiparasitic activity against trypomastigotes of Trypanosoma cruzi Y assessed as induction of parasite death at 25 uM after 24 hrs using propidium iodide staining after 24 hrs by flow cytometry analysis; type: functional; summary of the method: as §1
Trypanosoma cruzi [5] = experiment: Antiparasitic activity against epimastigotes of Trypanosoma cruzi Dm28c assessed as reduction of parasite count after 5 days; type: functional; settings: 120 h
[6] = Cytotoxicity against BALB/c mouse splenocytes assessed as maximum non-toxic concentration by measuring [3H]-thymidine incorporation after 24 hrs by liquid scintillation counting; type: cell-based, Splenocyte
Summary of the method: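 BALB/c splenocytes, 5 x 10^6 cells/well, given compounds at 1.23, 3.7, 33.33 and 100 µg/mL, 1% DMSO final, triplicate; 24 h at 37 °C, 5% CO2. Then 1.0 µCi [3H]-thymidine added; cells harvested and counted by liquid scintillation. Highest non-cytotoxic concentration taken from % incorporation.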

Trypanosoma cruzi [7] = experiment: Antitrypanosomal activity against amastigote and trypomastigote forms of Trypanosoma cruzi Tulahuen expressing beta-galactosidase gene infected in mouse L-929 cells assessed as inhibition of parasite growth after 7 days by colorimetric betagalactosidase assay; type: functional, organism-based; settings: L929, 168 h
[8] = Cytotoxicity against mouse L929 cells assessed as cell viability after 96 hrs by alamarBlue assay; type: cell-based
Summary of the method: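 Uninfected L-929 cells at the same cell number and timing as the beta-galactosidase assay; increasing concentrations starting at the T. cruzi IC50, quadruplicate. After 96 h, alamarBlue added; absorbance at 570 and 600 nm read 6 h later. Viability as % reduction versus untreated; CC50 by linear interpolation.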

[9] = biological target: Cruzipain (Trypanosoma cruzi) (UniProt P25779); experiment: Inhibition of Trypanosoma cruzi catalytic activity of cruzain using Z-FR-AMC as substrate at 50 uM after 10 mins by fluorescence assay
Trypanosoma cruzi [10] = experiment: Antitrypanosomal activity against amastigote and trypomastigote forms of Trypanosoma cruzi Tulahuen expressing beta-galactosidase gene infected in mouse L-929 cells assessed as inhibition of parasite growth at 100 uM after 7 days by colorimetric betagalactosidase assay; type: functional; settings: L929, 168 h
Trypanosoma cruzi [11] = experiment: Antiparasitic activity against trypomastigotes of Trypanosoma cruzi Y assessed as induction of parasite death at 0.5 uM after 24 hrs using propidium iodide staining after 24 hrs by flow cytometry analysis; type: functional; summary of the method: as §1
Trypanosoma cruzi [12] = experiment: Antiparasitic activity against trypomastigotes of Trypanosoma cruzi Y assessed as induction of parasite death after 24 hrs using propidium iodide staining after 24 hrs by flow cytometry analysis; type: functional, organism-based
Summary of the method: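 Y strain trypomastigotes (4x10^5) in RPMI-1640 + 10% FBS exposed to 0.5 or 5.0 µM of each thiosemicarbazone, benznidazole 25 µM, or Triton X-100, for 24 h at 37 °C, 5% CO2. Then PI-stained and read by flow cytometry, at least 10,000 events. Two independent experiments, duplicates.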

[13] = biological target: Cruzipain (Trypanosoma cruzi) (UniProt P25779); experiment: Inhibition of Trypanosoma cruzi catalytic activity of cruzain using Z-FR-AMC as substrate at 100 uM after 10 mins by fluorescence assay
Cruzipain = Cruzipain (Trypanosoma cruzi, UniProt P25779); experiment: Inhibition of Trypanosoma cruzi catalytic activity of cruzain using Z-FR-AMC as substrate after 10 mins by fluorescence assay
Sequence of Cruzipain (P25779 whole entry): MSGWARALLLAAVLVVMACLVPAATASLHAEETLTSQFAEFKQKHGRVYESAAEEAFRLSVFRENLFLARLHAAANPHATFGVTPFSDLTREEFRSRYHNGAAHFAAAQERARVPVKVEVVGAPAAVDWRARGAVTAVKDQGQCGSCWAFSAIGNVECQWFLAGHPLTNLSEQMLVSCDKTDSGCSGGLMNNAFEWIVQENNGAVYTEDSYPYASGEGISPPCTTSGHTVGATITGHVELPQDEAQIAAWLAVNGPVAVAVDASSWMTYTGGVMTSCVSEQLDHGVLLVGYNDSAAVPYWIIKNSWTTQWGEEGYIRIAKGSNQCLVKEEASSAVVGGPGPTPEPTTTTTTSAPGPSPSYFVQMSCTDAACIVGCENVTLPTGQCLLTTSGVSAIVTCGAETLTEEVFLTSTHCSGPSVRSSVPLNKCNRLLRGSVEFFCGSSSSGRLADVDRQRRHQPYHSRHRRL

Sequence of Cruzipain (Trypanosoma cruzi) (P25779 123-467 limits assumed): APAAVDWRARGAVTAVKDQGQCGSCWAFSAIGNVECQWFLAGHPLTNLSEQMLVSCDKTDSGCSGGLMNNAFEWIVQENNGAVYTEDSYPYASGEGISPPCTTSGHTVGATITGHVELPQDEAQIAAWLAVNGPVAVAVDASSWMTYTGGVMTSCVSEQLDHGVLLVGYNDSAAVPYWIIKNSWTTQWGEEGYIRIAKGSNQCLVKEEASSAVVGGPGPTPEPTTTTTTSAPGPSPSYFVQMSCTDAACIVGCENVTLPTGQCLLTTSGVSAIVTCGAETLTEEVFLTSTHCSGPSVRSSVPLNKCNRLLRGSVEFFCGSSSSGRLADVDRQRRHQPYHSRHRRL

For `O=C(Cn1ccnc1[N+](=O)[O-])NCc1ccccc1` [BENZNIDAZOLE], the CC50 (Trypanosoma cruzi [1]) was 6.2 µM, the “Ratio CC50/IC50” value [2] was 625 and the Activity (Trypanosoma cruzi [3]) was 4.2%. For the same compound, the Activity (Trypanosoma cruzi [4]) was 56.4%.

`CC(C)c1ccc(OC/C(=N\NC(N)=S)c2ccc(Br)cc2)cc1` showed an IC50 (Trypanosoma cruzi [5]) of 3.8 µM, a CC50 (Trypanosoma cruzi [1]) of 2.9 µM and an MNTC at 24 h [6] of over 246000 nM. For the same compound, the IC50 (Trypanosoma cruzi [7]) was 12.3 µM, the CC50 at 96 h [8] was 24.6 µM and the “Ratio CC50/IC50” value [2] was 2. It also gave an inhibition [9] of 49.7%, an inhibition at 100 µM (Trypanosoma cruzi [10]) of over 70% and an Activity (Trypanosoma cruzi [3]) of 42.2%. The Activity (Trypanosoma cruzi [11]) was 2.3% and the inhibition (Trypanosoma cruzi [12]) was “Dose-dependent effect”.

With `C/C(=N\NC(N)=S)C(C)Oc1ccccc1-c1ccccc1` (stereo not drawn) the inhibition [13] was “inactive”.

`NC(=S)N/N=C(\COc1ccc(F)c(Cl)c1)c1ccc(Br)cc1` gave an IC50 (Trypanosoma cruzi [5]) of 3.4 µM, a CC50 (Trypanosoma cruzi [1]) of 1.7 µM and an MNTC at 24 h [6] of 2400 nM. The IC50 (Trypanosoma cruzi [7]) was 9 µM, the CC50 at 96 h [8] was 48 µM and the “Ratio CC50/IC50” value [2] was 5.3. It also gave an inhibition [9] of 93.7%, an IC50 (Cruzipain) of 0.07 µM and an inhibition at 100 µM (Trypanosoma cruzi [10]) of over 70%. It also gave an Activity (Trypanosoma cruzi [3]) of 34% and an Activity (Trypanosoma cruzi [11]) of 2.7%.

With `CC(=O)Nc1ccc(OC(C)/C(C)=N/NC(N)=S)cc1` (stereo not drawn) the inhibition [13] was “inactive”.
